# Laboratory results as given in ChEMBL document CHEMBL4138195, “Discovery of novel propargylamine-modified 4-aminoalkyl imidazole substituted pyrimidinylthiourea derivatives as multifunctional agents for the treatment of Alzheimer's disease” (Eur J Med Chem, 2018).
# Activity calls are given as the source filed them. The rule behind the calls is not given here.
# Key:
# Acetylcholinesterase = molecular target: T1, Acetylcholinesterase (Rattus norvegicus, UniProt P37136); test: Inhibition of AChE in rat cortex homogenate using acetylthiocholine iodide as substrate after 20 mins by Ellman's method
# T1 sequence (P37136 whole entry): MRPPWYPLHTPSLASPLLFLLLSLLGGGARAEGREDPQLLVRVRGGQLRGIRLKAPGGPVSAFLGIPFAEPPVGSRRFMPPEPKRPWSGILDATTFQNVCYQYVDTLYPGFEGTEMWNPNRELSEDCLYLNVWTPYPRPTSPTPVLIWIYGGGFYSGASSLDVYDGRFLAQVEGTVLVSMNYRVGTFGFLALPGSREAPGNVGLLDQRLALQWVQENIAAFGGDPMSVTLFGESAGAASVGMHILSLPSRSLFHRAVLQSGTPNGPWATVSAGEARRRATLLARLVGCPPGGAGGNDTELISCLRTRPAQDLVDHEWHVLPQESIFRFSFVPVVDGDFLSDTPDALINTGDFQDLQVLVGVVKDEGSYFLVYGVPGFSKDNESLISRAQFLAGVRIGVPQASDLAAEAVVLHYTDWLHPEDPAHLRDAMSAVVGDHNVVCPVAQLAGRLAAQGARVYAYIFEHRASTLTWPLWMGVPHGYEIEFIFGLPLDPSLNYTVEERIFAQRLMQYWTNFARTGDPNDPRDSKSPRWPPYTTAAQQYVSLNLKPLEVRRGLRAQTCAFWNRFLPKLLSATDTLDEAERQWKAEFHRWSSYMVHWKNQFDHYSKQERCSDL
# Butyrylcholinesterase = Butyrylcholinesterase (Rattus norvegicus, UniProt Q9JKC1); test: Inhibition of BuChE in rat serum using butyrylthiocholine iodide as substrate after 20 mins by Ellman's method
# [1] = molecular target: T2, Amine oxidase [flavin-containing] A (Homo sapiens, UniProt P21397); test: Inhibition of recombinant human MAOA using p-tyramine as substrate preincubated for 15 mins followed by substrate addition measured after 15 mins by Amplex red reagent based fluorescence assay
# T2 sequence (P21397 whole entry): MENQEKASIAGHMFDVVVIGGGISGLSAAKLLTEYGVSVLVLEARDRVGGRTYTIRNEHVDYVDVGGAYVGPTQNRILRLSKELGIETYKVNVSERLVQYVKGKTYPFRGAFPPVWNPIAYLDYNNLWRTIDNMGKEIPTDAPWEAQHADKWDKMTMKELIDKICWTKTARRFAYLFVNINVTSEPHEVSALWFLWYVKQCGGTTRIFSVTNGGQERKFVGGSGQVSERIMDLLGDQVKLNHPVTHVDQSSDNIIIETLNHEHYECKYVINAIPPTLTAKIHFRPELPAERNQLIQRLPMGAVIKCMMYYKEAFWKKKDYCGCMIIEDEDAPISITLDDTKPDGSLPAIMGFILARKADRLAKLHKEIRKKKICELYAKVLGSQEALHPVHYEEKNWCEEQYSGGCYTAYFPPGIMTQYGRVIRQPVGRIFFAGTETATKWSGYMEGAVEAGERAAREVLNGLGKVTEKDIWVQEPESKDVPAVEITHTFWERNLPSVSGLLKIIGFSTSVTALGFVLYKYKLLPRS
# [2] = molecular target: T2, Amine oxidase [flavin-containing] A; test: Inhibition of recombinant human MAOA at 50 uM using p-tyramine as substrate preincubated for 15 mins followed by substrate addition measured after 15 mins by Amplex red reagent based fluorescence assay; settings: 0.25 h
# Procedure, shortened: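 Recombinant human MAO-A (12.5 µg/mL) or MAO-B (75 µg/mL) preincubated 15 min at 37 °C with compound (diluted from 10 mM DMSO stock in 50 mM KH2PO4, pH 7.4). Amplex Red working solution added: 2 mM p-tyramine (MAO-A) or benzylamine (MAO-B), 2 U/mL HRP. After 15 min at 37 °C, fluorescence read (ex 545/em 590), background from enzyme-free wells subtracted.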
# [3] = molecular target: T3, Amine oxidase [flavin-containing] B (Homo sapiens, UniProt P27338)
# T3 sequence (P27338 whole entry): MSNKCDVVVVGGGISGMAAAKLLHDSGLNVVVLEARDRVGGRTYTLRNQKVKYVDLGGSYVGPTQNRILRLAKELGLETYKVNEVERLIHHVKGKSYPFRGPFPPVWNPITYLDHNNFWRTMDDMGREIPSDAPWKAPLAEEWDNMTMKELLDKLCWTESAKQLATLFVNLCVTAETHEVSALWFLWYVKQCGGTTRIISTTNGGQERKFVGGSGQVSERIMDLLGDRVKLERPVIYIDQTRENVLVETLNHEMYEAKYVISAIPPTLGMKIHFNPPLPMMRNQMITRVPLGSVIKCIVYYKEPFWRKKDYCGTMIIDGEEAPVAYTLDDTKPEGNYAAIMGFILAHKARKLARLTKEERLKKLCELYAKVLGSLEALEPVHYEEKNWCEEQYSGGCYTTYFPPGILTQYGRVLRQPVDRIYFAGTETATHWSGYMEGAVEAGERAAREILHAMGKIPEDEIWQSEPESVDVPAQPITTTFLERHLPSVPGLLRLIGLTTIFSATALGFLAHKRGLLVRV
# [4] = Antioxidant activity assessed as trolox equivalent of AAPH radical scavenging activity preincubated for 10 mins followed by AAPH addition measured every 2 mins for 180 mins by ORAC-FL assay; format: functional
# Procedure, shortened: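 Compound at 20 µM (diluted from 10 mM DMSO stock in 75 mM phosphate, pH 7.4) with fluorescein (0.117 µM diluted) for 10 min at 37 °C, then AAPH (40 mM solution) added. Fluorescence (ex 485/em 535) read every 2 min for 180 min. […] Triplicate wells, ≥3 runs.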
# [5] = Inhibition of Cu2+-mediated amyloid beta (1 to 42) peptide-induced cytotoxicity in E17 Sprague-Dawley rat primary cortical neurons assessed as neuroprotective activity by measuring increase in cell viability at 1 uM after 24 hrs by MTT assay
# Procedure, shortened: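 Rat E17 primary cortical neurons after 9 days in culture. Aβ1-42 samples, prepared as for the dot blot (± Cu2+, ± compound), added to the cultures at 1 µM for 24 h. Viability by MTT, normalized to the vehicle group. EGCG and clioquinol as positive controls.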
# Butyrylcholinesterase, sequence (Q9JKC1 whole entry): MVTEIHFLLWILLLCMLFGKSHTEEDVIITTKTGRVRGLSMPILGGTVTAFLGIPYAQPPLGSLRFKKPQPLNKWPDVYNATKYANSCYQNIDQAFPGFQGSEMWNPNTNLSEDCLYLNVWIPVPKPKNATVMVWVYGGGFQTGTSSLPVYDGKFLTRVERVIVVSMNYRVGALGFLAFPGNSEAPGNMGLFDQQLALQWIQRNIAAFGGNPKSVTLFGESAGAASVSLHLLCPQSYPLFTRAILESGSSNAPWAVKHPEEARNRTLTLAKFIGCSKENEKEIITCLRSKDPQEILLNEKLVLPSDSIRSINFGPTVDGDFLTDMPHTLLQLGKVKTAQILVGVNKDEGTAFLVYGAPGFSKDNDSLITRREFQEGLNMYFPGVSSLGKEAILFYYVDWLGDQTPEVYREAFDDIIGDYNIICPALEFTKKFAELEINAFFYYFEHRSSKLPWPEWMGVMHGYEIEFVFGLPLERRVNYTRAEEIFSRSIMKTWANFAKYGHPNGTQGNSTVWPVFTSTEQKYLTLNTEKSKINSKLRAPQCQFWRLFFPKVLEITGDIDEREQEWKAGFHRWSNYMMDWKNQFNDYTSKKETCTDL
smiles,measurement,setting,value
C#CCN(C)Cc1cn(-c2cc(NC(=S)NCC)ncn2)cn1,IC50,Acetylcholinesterase,324 nM
same,IC50,Butyrylcholinesterase,> 40000 nM
same,IC50,[1],> 50000 nM
same,inhibition at 50 µM,[2],20.2%
same,IC50,[3],1430 nM
same,Activity (umolequiv/umol),[4],1.13
same,Activity,[5],Active
